The text below walks through data of ChEMBL document CHEMBL2157861, “Discovery of 4-morpholino-pyrimidin-6-one and 4-morpholino-pyrimidin-2-one-containing Phosphoinositide 3-kinase (PI3K) p110β isoform inhibitors through structure-based fragment optimisation” (Bioorg Med Chem Lett, 2012).

≈ marks a conversion by molar mass, not a printed value.

A short description of data set [1]: Lipophilicity, log D of the compound by HPLC analysis at pH 7.4. It counts as physicochemical. The note with it: buffer. The essentials:
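LogD was determined experimentally at pH 7.4 by an HPLC method.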

For data set [2], the target named is Phosphatidylinositol 4,5-bisphosphate 3-kinase catalytic subunit beta isoform (Homo sapiens, UniProt P42338). The data set can be described thus: Inhibition of human recombinant His6-tagged PI3K p110beta expressed in baculovirus using DiC8-PI(4,5)P2 as substrate after 20 mins by AlphaScreen assay. The essentials:
(§1)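 Values are the mean of at least two experiments. Experimental error was within 20% of the value.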
A general note: In Alpha technology, singlet oxygen from a donor bead excites a nearby acceptor bead.

Data set [3] concerns the target Phosphatidylinositol 4,5-bisphosphate 3-kinase catalytic subunit alpha isoform (Homo sapiens, UniProt P42336). The data set can be described thus: Inhibition of human recombinant His6-tagged PI3K p110alpha expressed in baculovirus using DiC8-PI(4,5)P2 as substrate after 20 mins by AlphaScreen assay. The essentials:
as §1

Data set [4] is described as follows: Solubility of the compound in DMSO/HBSS at pH 7.4. It counts as physicochemical. The essentials: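 Solubility was measured from DMSO into HBSS at pH 7.4.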
The target in data set [5] is T1, Phosphatidylinositol 4,5-bisphosphate 3-kinase catalytic subunit delta isoform (Homo sapiens, UniProt O00329).
T1 sequence (O00329 whole entry): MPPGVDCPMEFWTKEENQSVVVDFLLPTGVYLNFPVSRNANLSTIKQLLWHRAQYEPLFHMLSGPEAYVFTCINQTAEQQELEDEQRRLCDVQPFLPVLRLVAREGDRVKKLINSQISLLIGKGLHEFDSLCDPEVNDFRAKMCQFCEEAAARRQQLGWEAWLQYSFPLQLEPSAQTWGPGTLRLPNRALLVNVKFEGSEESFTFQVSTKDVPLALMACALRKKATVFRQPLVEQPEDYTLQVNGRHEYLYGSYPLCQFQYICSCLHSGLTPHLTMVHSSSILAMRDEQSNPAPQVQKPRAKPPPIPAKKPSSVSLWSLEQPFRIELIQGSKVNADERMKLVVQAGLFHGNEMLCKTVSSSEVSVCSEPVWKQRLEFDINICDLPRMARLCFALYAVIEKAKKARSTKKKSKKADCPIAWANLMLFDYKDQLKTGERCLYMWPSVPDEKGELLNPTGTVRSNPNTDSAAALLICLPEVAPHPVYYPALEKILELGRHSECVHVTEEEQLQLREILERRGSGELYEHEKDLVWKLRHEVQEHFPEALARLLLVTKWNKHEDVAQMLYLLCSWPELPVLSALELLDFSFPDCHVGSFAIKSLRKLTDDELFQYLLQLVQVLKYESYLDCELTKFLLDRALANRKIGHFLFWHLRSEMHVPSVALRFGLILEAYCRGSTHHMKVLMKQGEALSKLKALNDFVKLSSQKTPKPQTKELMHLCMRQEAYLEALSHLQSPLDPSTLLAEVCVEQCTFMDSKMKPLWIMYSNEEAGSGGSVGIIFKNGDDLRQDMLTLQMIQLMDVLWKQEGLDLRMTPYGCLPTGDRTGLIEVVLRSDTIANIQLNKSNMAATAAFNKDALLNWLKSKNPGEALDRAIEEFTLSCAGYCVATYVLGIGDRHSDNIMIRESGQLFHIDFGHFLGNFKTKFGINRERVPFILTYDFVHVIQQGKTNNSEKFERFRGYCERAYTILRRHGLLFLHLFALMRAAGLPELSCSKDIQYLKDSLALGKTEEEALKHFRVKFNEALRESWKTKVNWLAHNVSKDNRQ
The data set can be described thus: Inhibition of PI3K p110delta.

Data set [6] is described as follows: Half life in human liver microsomes after 30 mins. The class given is ADME, Microsome. The essentials:
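Half-life was measured after a 30 min incubation with human liver microsomes at 0.5 mg/mL.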
On the technique in general: Microsomes from liver hold many membrane-bound enzymes, among them those of drug oxidation.

A further data set has as its system Liver microsomes. The data set can be described thus: Drug metabolism in human liver microsomes assessed as reactive glutathione adduct formation ratio after 30 mins relative to clozapine. It counts as ADME, Microsome. The following applies: 0.5 h. The essentials:
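Human liver microsomes at 1 mg/mL were incubated for 30 min in the presence of glutathione. The read-out was the ratio of reactive metabolite formation.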

Data set [7] addresses Phosphatidylinositol 4,5-bisphosphate 3-kinase catalytic subunit gamma isoform (Homo sapiens, UniProt P48736). In words: Inhibition of PI3K p110gamma.

Sequence of Phosphatidylinositol 4,5-bisphosphate 3-kinase catalytic subunit alpha isoform (P42336 whole entry, canonical isoform): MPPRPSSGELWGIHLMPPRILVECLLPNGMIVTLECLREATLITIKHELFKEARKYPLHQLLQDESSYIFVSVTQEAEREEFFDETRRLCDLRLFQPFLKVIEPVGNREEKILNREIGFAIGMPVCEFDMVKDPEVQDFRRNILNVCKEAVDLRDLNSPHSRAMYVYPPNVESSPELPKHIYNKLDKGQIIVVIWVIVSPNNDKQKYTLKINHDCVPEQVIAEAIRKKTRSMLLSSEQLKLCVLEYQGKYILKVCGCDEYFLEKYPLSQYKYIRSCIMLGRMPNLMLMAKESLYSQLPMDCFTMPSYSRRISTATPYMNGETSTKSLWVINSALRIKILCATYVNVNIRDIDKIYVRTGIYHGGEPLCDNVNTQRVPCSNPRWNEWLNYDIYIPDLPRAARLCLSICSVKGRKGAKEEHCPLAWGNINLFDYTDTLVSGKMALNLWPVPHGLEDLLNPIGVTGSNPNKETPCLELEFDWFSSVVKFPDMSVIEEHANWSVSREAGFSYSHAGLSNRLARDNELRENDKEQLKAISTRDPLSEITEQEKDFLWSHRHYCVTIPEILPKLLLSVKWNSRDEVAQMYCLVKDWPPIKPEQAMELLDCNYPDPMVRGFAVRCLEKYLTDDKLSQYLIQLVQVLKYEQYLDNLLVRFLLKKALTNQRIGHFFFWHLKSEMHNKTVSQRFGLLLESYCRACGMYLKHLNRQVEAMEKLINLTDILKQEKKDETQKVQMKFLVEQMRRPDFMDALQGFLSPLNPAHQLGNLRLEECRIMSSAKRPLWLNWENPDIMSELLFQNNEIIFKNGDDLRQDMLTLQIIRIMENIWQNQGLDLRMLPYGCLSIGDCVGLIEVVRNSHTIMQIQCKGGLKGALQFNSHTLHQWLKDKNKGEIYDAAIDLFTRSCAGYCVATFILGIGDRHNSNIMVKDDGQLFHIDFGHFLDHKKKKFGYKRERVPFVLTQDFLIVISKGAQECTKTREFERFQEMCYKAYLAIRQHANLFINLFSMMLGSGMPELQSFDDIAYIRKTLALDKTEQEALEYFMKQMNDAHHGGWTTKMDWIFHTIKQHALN
Sequence of Phosphatidylinositol 4,5-bisphosphate 3-kinase catalytic subunit beta isoform (P42338 whole entry, canonical isoform): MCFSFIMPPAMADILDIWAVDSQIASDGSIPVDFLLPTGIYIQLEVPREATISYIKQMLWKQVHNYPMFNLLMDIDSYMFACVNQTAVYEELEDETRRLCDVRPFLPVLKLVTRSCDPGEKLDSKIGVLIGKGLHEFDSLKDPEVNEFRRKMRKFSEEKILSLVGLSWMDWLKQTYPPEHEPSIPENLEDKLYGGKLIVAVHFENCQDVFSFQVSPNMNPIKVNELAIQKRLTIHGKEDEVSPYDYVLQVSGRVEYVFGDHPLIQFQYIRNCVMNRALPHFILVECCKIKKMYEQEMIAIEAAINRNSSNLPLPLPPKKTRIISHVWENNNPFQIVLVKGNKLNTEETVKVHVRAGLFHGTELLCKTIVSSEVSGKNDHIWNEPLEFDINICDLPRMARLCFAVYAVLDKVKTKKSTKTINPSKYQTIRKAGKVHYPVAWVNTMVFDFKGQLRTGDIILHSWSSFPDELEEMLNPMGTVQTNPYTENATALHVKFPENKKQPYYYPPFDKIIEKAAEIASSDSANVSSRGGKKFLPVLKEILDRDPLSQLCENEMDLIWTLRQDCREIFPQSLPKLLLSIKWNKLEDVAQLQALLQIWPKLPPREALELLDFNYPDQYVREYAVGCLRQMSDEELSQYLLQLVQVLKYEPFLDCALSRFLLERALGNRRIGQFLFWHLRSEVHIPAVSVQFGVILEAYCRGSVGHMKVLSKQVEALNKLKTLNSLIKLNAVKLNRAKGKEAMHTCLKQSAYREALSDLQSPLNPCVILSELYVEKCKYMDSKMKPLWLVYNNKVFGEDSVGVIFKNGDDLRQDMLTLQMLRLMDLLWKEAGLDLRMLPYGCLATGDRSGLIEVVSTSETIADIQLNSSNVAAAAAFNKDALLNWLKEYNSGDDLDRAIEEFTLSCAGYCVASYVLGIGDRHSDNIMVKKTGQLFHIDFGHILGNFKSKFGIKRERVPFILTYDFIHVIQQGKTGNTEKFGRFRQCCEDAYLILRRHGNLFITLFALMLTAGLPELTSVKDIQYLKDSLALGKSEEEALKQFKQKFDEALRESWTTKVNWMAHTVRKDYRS
Sequence of Phosphatidylinositol 4,5-bisphosphate 3-kinase catalytic subunit gamma isoform (P48736 whole entry, canonical isoform): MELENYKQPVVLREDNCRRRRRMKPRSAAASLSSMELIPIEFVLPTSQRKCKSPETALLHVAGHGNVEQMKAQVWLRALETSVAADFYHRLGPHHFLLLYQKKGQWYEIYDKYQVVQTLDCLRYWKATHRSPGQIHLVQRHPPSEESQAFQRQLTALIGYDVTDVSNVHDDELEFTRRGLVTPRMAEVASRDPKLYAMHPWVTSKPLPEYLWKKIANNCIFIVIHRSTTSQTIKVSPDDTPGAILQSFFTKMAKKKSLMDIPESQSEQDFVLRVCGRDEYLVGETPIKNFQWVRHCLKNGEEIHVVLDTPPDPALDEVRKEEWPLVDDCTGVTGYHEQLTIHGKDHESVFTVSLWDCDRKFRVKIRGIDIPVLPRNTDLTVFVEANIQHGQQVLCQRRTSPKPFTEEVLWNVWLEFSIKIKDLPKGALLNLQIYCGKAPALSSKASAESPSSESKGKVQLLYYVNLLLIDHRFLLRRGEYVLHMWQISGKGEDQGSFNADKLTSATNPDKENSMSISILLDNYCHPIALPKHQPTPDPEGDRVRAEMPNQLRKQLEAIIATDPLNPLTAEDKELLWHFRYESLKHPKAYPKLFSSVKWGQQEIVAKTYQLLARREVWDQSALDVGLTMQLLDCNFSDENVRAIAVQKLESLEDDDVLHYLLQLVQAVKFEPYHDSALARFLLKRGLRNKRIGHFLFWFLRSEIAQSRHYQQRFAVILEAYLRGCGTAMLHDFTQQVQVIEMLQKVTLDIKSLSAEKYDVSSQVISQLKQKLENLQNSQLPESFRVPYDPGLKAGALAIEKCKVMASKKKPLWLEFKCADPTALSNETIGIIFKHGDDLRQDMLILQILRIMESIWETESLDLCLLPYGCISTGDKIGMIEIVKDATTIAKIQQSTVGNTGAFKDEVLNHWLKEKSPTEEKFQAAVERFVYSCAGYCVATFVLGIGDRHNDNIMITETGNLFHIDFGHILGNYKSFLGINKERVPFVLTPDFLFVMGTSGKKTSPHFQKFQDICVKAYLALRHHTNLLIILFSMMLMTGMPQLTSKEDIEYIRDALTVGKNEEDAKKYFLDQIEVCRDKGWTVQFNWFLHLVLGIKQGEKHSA

Usually logD stands for lipophilicity at a set pH, counting ionised and neutral species. The IC50 is the point on the concentration scale where inhibition reaches its midpoint. In data set [1], `O=c1cc(N2CCOCC2)nc(NCc2ccccc2)[nH]1` came in with a logD of 1.2. Moreover, the IC50 in data set [2] came out at 1.9 µM; in data set [3], 12.2 µM.
Consider `O=c1nc(N2CCOCC2)cc(NCc2cccc(Cl)c2Cl)[nH]1`, for which the figures for the IC50 in data set [2] and in data set [3] were 1.5 µM and 100 µM, respectively.
In the same order, the values of `NCc1nc(NCc2ccccc2)cc(N2CCOCC2)n1` are 87 µM and over 83.3 µM.
In the same order, the values of `COC(=O)c1cc(NCc2ccccc2)nc(N2CCOCC2)c1` are 32 µM and 240 µM.
As to `O=c1cc(NCc2ccccc2)nc(N2CCOCC2)[nH]1`, the logD in data set [1] is 1.1. For the same compound, the results for the IC50 in data set [2] and in data set [3] were 63 µM and 283 µM, respectively.
In the case of `c1ccc(CNc2cc(N3CCOCC3)ncn2)cc1`, the IC50 in data set [2] is 36 µM; in data set [3], over 83.3 µM.
One may read the solubility as how much of the substance goes into solution per volume. Usually half-life stands for how long it takes for the measured level to halve. High values mean slow loss, low ones fast loss. In data set [1], `O=c1cc(N2CCOCC2)nc(NCc2cccc3ccccc23)[nH]1` had a logD of 2.4. The solubility in data set [4] was determined as 4.5 µM (≈ 1.51 µg/mL). Also, the IC50 in data set [2] was 0.093 µM; in data set [5] it was 0.14 µM; in data set [7], 18.5 µM; in data set [3], 4.3 µM. Also, in data set [6], the half-life stood at 41 min. Also, the Ratio in the data set on Liver microsomes worked out at 0.21.
In the case of `CN(C)C(=O)c1cc(N2CCOCC2)nc(NCc2ccccc2)n1`, the IC50 in data set [2] is 25 µM.
Turning to `O=c1cc(N2CCOCC2)nc(NCc2cccc(Cl)c2Cl)[nH]1`, the values for the 50% inhibitory concentration (IC50) in data set [2] and in data set [3] were 0.084 µM and 3 µM, respectively.
Consider `Nc1nc(NCc2ccccc2)cc(N2CCOCC2)n1`, for which the values for the IC50 in data set [2] and in data set [3] were 110 µM and over 83.3 µM, respectively.
`O=c1cc(NCc2ccccc2)[nH]c(N2CCOCC2)c1` displayed a pH-dependent lipophilicity (logD) in data set [1] of 1.8. The IC50 in data set [2] is 34 µM; in data set [3], 142 µM.
Consider `N#Cc1nc(NCc2ccccc2)cc(N2CCOCC2)n1`, for which the values for the half-inhibitory concentration (IC50) in data set [2] and in data set [3] were 1.6 µM and 41.4 µM, respectively.
In the same order, the values of `O=c1cc(N2CCOCC2)nc(NCc2c(Cl)cccc2Cl)[nH]1` are 1.5 µM and 3.38 µM.
In the case of `Cc1cc(N2CCOCC2)nc(NCc2ccccc2)n1`, the IC50 in data set [2] stood at 130 µM.
In turn, `O=c1nc(N2CCOCC2)cc(NCc2cccc3ccccc23)[nH]1` had a logD in data set [1] of 1.5. The compound further gave a solubility in data set [4] of over 100 µM. Moreover, the IC50 is 2.6 µM in data set [2] and over 83.3 µM in data set [3]. The half-life in data set [6] is over 115 min. Further, the Ratio in the data set on Liver microsomes is recorded as 0.
`Cc1cc(C(C)Nc2ccccc2)c2nc(N3CCOCC3)cc(=O)n2c1` (stereo not given) had a logD in data set [1] of 3.6. Moreover, the IC50 in data set [3] worked out at 5.7 µM.
Turning to `C[C@H](Nc1cc(N2CCOCC2)nc(=O)[nH]1)c1cccc2ccccc12`, the IC50 turned out to be 10 µM in data set [2] and 52.8 µM in data set [3].
Take `NC(=O)c1cc(N2CCOCC2)nc(NCc2ccccc2)n1`: the 50% inhibitory concentration (IC50) in data set [2] came to 2.5 µM.
In the case of `O=c1cc(N2CCOCC2)nc(NCc2cccc(Cl)c2)[nH]1`, the IC50 in data set [2] is 0.47 µM; in data set [3] it was 7.9 µM.
In the same order, the values of `OCc1cc(NCc2ccccc2)nc(N2CCOCC2)c1` are 43 µM and 119 µM.
The corresponding values for `O=c1cc(N2CCOCC2)nc(NCc2cc(Cl)ccc2Cl)[nH]1` are 1.4 µM and 4.52 µM.
In the same order, the values of `O=c1cc(N2CCOCC2)nc(NCc2ccccc2Cl)[nH]1` are 0.57 µM and 4.88 µM.
Take `CNC(=O)c1cc(N2CCOCC2)nc(NCc2ccccc2)n1`: the IC50 in data set [2] was 23 µM.
With `C[C@@H](Nc1cc(N2CCOCC2)nc(=O)[nH]1)c1cccc2ccccc12`, the IC50 in data set [2] was found to be 36 µM; in data set [3] it was 146 µM.
In the case of `O=c1nc(N2CCOCC2)cc(NCc2ccccc2)[nH]1`, the logD in data set [1] came to 0.5. The results for the IC50 in data set [2] and in data set [3] were 29 µM and over 83.3 µM, respectively.
